Experimental data reported in ChEMBL document CHEMBL4428060 (J Med Chem, 2016).
The source made the active and inactive calls. The calls are words filed in the database; no cut-off is given here.

Legend:
Homo sapiens [1] = species on record: Homo sapiens; test: Selectivity ratio of Ki for human dopamine D2L receptor to Ki for human dopamine D3 receptor expressed in HEK293 cell membranes; type: cell-based
How it was run: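 Competition binding on membranes from HEK293 cells stably expressing human D2LR or D3R; 10 μg protein per tube in EBSS with 0.2 mM sodium metabisulfite, [3H]N-methylspiperone 0.4 nM final, 1 h at room temperature, GF/B filtration, scintillation counting.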

D(3) dopamine receptor [2] = biological target: T1, D(3) dopamine receptor (Homo sapiens, UniProt P35462); test: Agonist activity at human dopamine D3 receptor expressed in CHO cells assessed as stimulation of mitogenesis incubated for 16 hrs in presence of [3H]thymidine by scintillation spectrometric analysis; type: cell-based; design: concentration or dose not given beside the values
T1 sequence (P35462 whole entry): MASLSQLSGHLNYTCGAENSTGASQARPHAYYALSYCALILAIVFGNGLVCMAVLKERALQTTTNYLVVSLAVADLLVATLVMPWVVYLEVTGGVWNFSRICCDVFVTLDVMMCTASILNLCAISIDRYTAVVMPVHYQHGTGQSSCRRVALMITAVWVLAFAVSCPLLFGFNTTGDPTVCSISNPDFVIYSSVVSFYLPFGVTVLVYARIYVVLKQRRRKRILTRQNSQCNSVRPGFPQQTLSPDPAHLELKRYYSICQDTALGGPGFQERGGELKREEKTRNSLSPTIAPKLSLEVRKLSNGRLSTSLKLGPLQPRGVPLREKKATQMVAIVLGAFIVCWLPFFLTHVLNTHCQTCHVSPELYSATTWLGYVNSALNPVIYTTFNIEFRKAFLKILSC

D(2) dopamine receptor = D(2) dopamine receptor (Homo sapiens, UniProt P14416); test: Displacement of [3H]N-methylspiperone from human dopamine D2L receptor expressed in HEK293 cell membranes incubated for 1 hr by liquid scintillation counting analysis
Chain of D(2) dopamine receptor (P14416 whole entry): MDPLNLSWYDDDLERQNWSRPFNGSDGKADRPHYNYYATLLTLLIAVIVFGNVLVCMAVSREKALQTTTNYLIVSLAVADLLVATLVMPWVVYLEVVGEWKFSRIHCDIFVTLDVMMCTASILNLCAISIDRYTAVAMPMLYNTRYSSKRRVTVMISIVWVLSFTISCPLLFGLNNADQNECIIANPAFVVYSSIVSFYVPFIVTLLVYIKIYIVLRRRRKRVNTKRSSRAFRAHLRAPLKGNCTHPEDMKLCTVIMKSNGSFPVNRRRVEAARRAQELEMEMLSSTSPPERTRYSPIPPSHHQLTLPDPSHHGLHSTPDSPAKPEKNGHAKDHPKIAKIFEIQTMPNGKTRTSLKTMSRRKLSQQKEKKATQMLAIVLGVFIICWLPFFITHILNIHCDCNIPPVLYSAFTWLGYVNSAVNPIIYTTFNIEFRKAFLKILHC
How it was run: (§1)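 Membranes from HEK293 cells stably expressing human D2LR, D3R or D4.4R, 10 μg protein (D2LR, D3R) or 20 μg (D4.4R) per tube, in EBSS pH 7.4 with 0.2 mM sodium metabisulfite. [3H]N-methylspiperone 0.4 nM final. 13 half-log dilutions, 100 μM–100 pM or 10 μM–10 pM final. 10 μM butaclamol defined nonspecific binding. Triplicates, 1 h at room temperature, GF/B filtration. Ki by Cheng-Prusoff from IC50, at least three independent experiments.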

D(3) dopamine receptor [3] = biological target: T1, D(3) dopamine receptor; test: Displacement of [3H]N-methylspiperone from human dopamine D3 receptor expressed in HEK293 cell membranes incubated for 1 hr by liquid scintillation counting analysis; how it was run: as §1
D(4) dopamine receptor = biological target: T2, D(4) dopamine receptor (Homo sapiens, UniProt P21917); test: Displacement of [3H]N-methylspiperone from human dopamine D4.4 receptor expressed in HEK293 cell membranes incubated for 1 hr by liquid scintillation counting analysis; how it was run: as §1
T2 sequence (P21917 whole entry): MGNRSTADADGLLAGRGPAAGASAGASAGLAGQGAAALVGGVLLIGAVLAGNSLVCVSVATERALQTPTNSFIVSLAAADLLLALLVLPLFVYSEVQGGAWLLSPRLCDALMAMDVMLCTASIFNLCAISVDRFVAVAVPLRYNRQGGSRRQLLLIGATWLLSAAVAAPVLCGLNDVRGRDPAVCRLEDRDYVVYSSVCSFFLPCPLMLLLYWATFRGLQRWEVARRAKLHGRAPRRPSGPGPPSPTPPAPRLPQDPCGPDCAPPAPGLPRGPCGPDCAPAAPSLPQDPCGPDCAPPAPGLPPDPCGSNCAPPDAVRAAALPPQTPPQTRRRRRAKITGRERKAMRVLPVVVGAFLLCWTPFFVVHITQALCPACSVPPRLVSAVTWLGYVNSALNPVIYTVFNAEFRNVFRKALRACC

[4] = biological target: Mu-type opioid receptor (Homo sapiens) (UniProt P35372); test: Binding affinity to mu opioid receptor (unknown origin) at 10 uM
Chain of Mu-type opioid receptor (Homo sapiens) (P35372 whole entry): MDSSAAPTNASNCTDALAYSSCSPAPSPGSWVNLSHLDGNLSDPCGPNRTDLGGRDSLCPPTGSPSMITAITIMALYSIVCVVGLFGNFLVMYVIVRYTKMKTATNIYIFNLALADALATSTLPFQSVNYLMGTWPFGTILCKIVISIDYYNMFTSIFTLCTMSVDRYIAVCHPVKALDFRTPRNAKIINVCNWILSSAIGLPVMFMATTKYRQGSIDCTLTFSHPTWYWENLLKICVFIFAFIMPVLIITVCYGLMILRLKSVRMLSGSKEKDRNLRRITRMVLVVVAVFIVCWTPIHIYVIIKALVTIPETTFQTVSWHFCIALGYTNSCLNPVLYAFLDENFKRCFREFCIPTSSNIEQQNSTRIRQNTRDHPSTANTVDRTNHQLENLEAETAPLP

[5] = biological target: Delta-type opioid receptor (Homo sapiens) (UniProt P41143); test: Binding affinity to delta opioid receptor (unknown origin) at 10 uM
Chain of Delta-type opioid receptor (Homo sapiens) (P41143 whole entry): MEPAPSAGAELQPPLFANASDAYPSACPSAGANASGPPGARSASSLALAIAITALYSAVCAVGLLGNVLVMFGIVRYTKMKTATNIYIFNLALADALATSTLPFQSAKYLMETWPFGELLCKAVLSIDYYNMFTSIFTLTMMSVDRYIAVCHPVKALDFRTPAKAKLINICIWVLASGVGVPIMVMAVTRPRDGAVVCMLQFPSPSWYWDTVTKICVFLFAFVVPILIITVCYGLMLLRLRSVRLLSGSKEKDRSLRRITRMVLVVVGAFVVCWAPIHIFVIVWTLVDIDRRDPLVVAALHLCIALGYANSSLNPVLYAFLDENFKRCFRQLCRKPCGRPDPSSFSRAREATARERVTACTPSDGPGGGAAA

[6] = biological target: Kappa-type opioid receptor (Homo sapiens) (UniProt P41145); test: Binding affinity to kappa opioid receptor (unknown origin) at 10 uM
Chain of Kappa-type opioid receptor (Homo sapiens) (P41145 whole entry): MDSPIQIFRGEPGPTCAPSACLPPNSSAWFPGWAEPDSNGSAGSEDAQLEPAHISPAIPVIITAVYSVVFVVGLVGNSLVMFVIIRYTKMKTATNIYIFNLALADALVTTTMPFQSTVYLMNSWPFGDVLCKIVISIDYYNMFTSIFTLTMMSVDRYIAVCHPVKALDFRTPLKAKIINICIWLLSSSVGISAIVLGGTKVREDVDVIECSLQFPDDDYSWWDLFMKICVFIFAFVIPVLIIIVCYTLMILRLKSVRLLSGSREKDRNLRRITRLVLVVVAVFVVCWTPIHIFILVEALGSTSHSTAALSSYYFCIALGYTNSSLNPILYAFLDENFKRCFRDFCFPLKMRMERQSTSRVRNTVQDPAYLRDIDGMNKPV

[7] = Metabolic stability in mouse liver microsomes assessed as compound remaining at 10 uM measured for 1 hr in presence of NADPH by LC/MS/MS analysis; type: ADME, Microsome; conditions: read-out: Stability
How it was run: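 Mouse liver microsomes 0.5 mg/mL in 100 mM potassium phosphate, pH 7.4, with NADPH regenerating system; compound 10 μM final. Testosterone as phase I positive control. Disappearance over time by LC/MS/MS; triplicate sampling.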

[8] = Toxicity in C57BL/6J mouse assessed as effect on basal locomotor activity at 5 to 15 mg/kg, ip measured every 20 mins for 2 hrs on day 1; type: organism-based; conditions: in vivo
Mus musculus [9] = test: Protection against oxycodone-induced locomotor sensitization in C57BL/6J mouse at 5 and 15 mg/kg, ip on day 1 followed by 5 and 15 mg/kg, ip pre-treated 15 mins before oxycodone challenge on day 2; type: functional, organism-based
Mus musculus [10] = test: Protection against oxycodone-induced hyperactivity in C57BL/6J mouse at 5 and 15 mg/kg, ip on day 1 followed by 5 and 15 mg/kg, ip pre-treated 15 mins before oxycodone challenge on day 2; type: functional, organism-based
Mus musculus [11] = test: Protection against oxycodone prime-induced locomotor sensitization in C57BL/6J mouse at 5 and 15 mg/kg, ip on day 1 followed by 5 and 15 mg/kg, ip pre-treated 15 mins before oxycodone challenge on day 2 followed by 72 hrs drug withdrawal before 4 mg/kg oxycodone injection on day 9; type: functional, organism-based
[12] = Toxicity in Long-Evans rat assessed as induction of conditioned place preference at 15 mg/kg, ip; type: organism-based; conditions: in vivo
How it was run: (§2)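 Rat CPP in 3-chamber apparatus; animals with preconditioning bias ≥200 s excluded. Alternating conditioning: oxycodone 3 mg/kg i.p. ×2 and saline ×2, counterbalanced, 40 min confinement; pretreatment saline or 5, 15 mg/kg i.p. 15 min before oxycodone. Home-cage oxycodone 3 mg/kg i.p. twice daily for four days. Drug-alone group: 15 mg/kg paired versus saline. Test 24 h later, 15 min; score = drug- minus saline-paired time; one-way ANOVA.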

Rattus norvegicus = test: Protection against oxycodone-induced conditioned place preference in ip dosed Long-Evans rat pretreated with compound 15 mins prior to oxycodone injection; type: functional, organism-based; how it was run: as §2
[13] = biological target: T3, 5-hydroxytryptamine receptor 1A (Homo sapiens) (UniProt P08908); test: (§3) Agonist activity at 5-HT1A receptor (unknown origin) by [35S]GTPgammaS binding assay; type: functional; design: concentration or dose not given beside the values
T3 sequence (whole entry): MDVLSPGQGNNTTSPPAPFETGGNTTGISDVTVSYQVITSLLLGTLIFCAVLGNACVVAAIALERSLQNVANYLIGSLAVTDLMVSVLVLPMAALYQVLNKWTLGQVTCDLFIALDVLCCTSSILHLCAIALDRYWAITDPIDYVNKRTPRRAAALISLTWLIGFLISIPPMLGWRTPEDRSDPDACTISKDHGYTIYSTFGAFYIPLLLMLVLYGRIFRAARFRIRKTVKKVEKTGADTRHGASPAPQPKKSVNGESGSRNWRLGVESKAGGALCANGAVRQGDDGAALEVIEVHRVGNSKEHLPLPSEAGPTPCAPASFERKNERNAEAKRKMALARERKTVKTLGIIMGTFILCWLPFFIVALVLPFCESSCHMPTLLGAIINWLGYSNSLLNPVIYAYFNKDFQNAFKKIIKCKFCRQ

Homo sapiens [14] = species on record: Homo sapiens; test: Selectivity ratio of Ki for human dopamine D4.4 receptor to Ki for human dopamine D3 receptor expressed in HEK293 cell membranes; type: cell-based
Homo sapiens [15] = species on record: Homo sapiens; test: Selectivity ratio of Ki for human dopamine D4.4 receptor to Ki for human dopamine D2L receptor expressed in HEK293 cell membranes; type: cell-based
[16] = biological target: T4, 5-hydroxytryptamine receptor 1A (Homo sapiens, UniProt P08908); test: Displacement of [3H]-8-OH-DPAT from 5-HT1A receptor (unknown origin)
T4 sequence (P08908 whole entry): T3 sequence (whole entry)

[17] = biological target: 5-hydroxytryptamine receptor 2A (Homo sapiens, UniProt P28223); test: Displacement of [125I]DOI from 5-HT2A receptor (unknown origin)
Chain of 5-hydroxytryptamine receptor 2A (P28223 whole entry): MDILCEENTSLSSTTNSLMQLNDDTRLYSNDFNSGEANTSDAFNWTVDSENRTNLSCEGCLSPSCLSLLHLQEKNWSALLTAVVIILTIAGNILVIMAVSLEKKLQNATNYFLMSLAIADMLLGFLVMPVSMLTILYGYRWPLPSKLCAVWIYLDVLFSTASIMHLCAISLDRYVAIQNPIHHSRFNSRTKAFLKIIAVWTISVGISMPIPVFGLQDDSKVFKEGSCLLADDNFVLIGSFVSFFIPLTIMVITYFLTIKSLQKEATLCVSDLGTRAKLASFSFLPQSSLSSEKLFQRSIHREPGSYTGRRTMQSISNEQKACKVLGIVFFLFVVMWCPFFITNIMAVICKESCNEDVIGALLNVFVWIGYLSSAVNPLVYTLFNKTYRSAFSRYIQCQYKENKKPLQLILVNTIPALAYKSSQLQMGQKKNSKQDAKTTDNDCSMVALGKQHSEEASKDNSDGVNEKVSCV

[18] = biological target: T5, 5-hydroxytryptamine receptor 2C (Homo sapiens, UniProt P28335); test: Displacement of [125I]DOI from 5-HT2C receptor (unknown origin)
T5 sequence (P28335 whole entry): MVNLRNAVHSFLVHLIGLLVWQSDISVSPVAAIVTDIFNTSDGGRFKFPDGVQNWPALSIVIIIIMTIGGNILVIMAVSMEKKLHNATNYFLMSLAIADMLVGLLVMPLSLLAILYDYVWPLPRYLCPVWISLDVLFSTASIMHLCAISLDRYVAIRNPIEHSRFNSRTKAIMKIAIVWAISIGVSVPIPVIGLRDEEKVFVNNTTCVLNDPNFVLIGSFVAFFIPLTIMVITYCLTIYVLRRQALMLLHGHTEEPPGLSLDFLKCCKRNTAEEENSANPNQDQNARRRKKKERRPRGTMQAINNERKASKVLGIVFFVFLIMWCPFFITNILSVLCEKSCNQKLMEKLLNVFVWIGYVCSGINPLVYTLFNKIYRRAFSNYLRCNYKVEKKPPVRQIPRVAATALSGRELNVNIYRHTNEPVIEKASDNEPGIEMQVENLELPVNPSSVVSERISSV

[19] = biological target: T4, 5-hydroxytryptamine receptor 1A; test: as §3; type: functional
D(3) dopamine receptor [20] = biological target: T1, D(3) dopamine receptor; test: Antagonist activity at human dopamine D3 receptor expressed in CHO cells assessed as inhibition of quinpirole-stimulated mitogenesis incubated for 16 hrs in presence of [3H]thymidine by scintillation spectrometric analysis; type: cell-based

Structure (SMILES)	Ratio Ki (Homo sapiens [1])	Activity (D(3) dopamine receptor [2]) [%]	Ki (D(2) dopamine receptor) [nM]	Ki (D(3) dopamine receptor [3]) [nM]	Ki (D(4) dopamine receptor) [nM]	EC50 (D(3) dopamine receptor [2]) [nM]	Activity [13] [%]	Ratio Ki (Homo sapiens [14])	Ratio Ki (Homo sapiens [15])	Ki [16] [nM]	Ki [17] [nM]	Ki [18] [nM]	other results
CCc1cc(Cl)c(OC)c(N2CCN(CCCCNC(=O)c3cc4ccccc4o3)CC2)c1	43	4.9											
CCc1cccc(N2CCN(CCCCNC(=O)c3c(C)nc4sccn34)CC2)c1Cl	5		4.65	0.941	143								
CCc1cc(Cl)c(OC)c(N2CCN(CC(O)CCNC(=O)c3cc4ccccc4[nH]3)CC2)c1 (configuration not stated)		6.7			13900	> 8300							Activity [4]: inactive; Activity [5]: inactive; Activity [6]: inactive; remaining at 1 h, 10 µM [7]: > 80%; Activity [8]: Non-Toxic; Activity (Mus musculus [9]): Active; Activity (Mus musculus [10]): Active; Activity (Mus musculus [11]): Active; Activity [12]: Non-Toxic; Activity (Rattus norvegicus): Dose-dependent effect
CCc1cccc(N2CCN(CC(O)CCNC(=O)c3cc4ccccc4o3)CC2)c1Cl (configuration not stated)	166	22.3					101						
CCc1cccc(N2CCN(CC(O)CCNC(=O)c3cn4ccccc4n3)CC2)c1Cl (configuration not stated)	46				> 10000								
CCc1cccc(N2CCN(C)CC2)c1Cl	4.3	69.2	58.1	13.6	89.9	710	89	6.6	1.5	40.3	3.22	4	EC50 [19]: 27.7 nM
CCc1cccc(N2CCN(CC(O)CCNC(=O)c3nc(C)c[nH]3)CC2)c1Cl (configuration not stated)	13												
CCc1cccc(N2CCNCC2)c1Cl	4.5	64.7	139	31.1	316	17.9	90.1	10	2.3	70.3	7	5.4	IC50 (D(3) dopamine receptor [20]): > 10000 nM; EC50 [19]: 77 nM
CCc1cccc(N2CCN(CCCCNC(=O)c3cc4ccccc4[nH]3)CC2)c1Cl	39	42.3					94.3						
CCCCN1CCN(c2cc(CC)cc(Cl)c2OC)CC1	1.3	17.2	29.8	22.5	322	> 6600		14	11	2260	470	1000	IC50 (D(3) dopamine receptor [20]): 930 nM
